Data on two molecules can be found in ChEMBL document CHEMBL1145350, “Solid-phase synthesis of quinol fatty alcohols, design of N/O-substituted quinol fatty alcohols and comparative activities on axonal growth” (Bioorg Med Chem Lett, 2006).

For this assay, the system named is Radical scavenging activity. Put plainly: Antioxidant activity assessed as ability to scavenge hydroxyl radicals by ABTS competition assay. It counts as functional. Summed up:
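Hydroxyl radical scavenging in ethanolic medium by ABTS competition. Hydroxyl radicals oxidize ABTS to the stable ABTS•+ cation radical, read by absorbance at 405 nm. IC50 is the compound concentration giving a 50% reduction in ABTS•+.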

The structures appear in SMILES notation. Bounds are passed on as bounds.

`Cc1c(C)c2c(c(C)c1O)CCC(C)(C(=O)O)O2` (configuration not stated) [TROLOX]: the IC50 (usually the concentration needed to halve the response being measured) worked out at 600 µM. `COc1ccc(OC)c(CCCCCCCCCCCCCCCO)c1`: the IC50 was > 10000 µM.
